Results published in ChEMBL document CHEMBL1255284, “Aspergillus section Fumigati: antifungal susceptibility patterns and sequence-based identification” (2008).
In brackets after ≈: the same amount, converted by molar mass.

Experiments:
Aspergillus lentulus [1] = assay: Antimicrobial activity against Aspergillus lentulus isolate CNM-CM-3364 obtained from bronchoalveolar lavage fluid of patient after 48 hrs by broth microdilution method; assay type: functional; conditions: isolate CNM-CM-3364, Lung
Outline: (§1)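 CLSI M38-A broth microdilution with modifications: RPMI 1640 with L-glutamine, 2% glucose, buffered to pH 7 with 0.165 M MOPS. Inoculum of 1 × 10^5 to 5 × 10^5 CFU/ml from 3- to 5-day-old cultures. Incubated 35°C, 48 h, humid. Visual reading with a mirror. MIC is complete growth inhibition; echinocandin MEC is hyphal morphological alteration. Azoles 8 to 0.015 μg/ml; others 16 to 0.03 μg/ml.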

[2] = system: Neosartorya pseudofischeri; assay: Antimicrobial activity against Neosartorya pseudofischeri isolate CNM-CM-2270 obtained from sputum of patient after 48 hrs by broth microdilution method; assay type: functional; conditions: Aspergillus thermomutatus, isolate CNM-CM-2270, 48 h
Outline: (§2)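 CLSI M38-A broth microdilution with modifications: RPMI 1640 with L-glutamine, MOPS-buffered to pH 7, plus 2% glucose. Inoculum 1 × 10^5 to 5 × 10^5 CFU/ml from 3–5-day cultures. Incubated at 35°C for 48 h, humid. Read visually with a mirror. MIC = complete growth inhibition; echinocandin MEC = altered hyphal morphology. QC strain A. fumigatus ATCC 2004305.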

Neosartorya hiratsukae [3] = assay: Antimicrobial activity against Neosartorya hiratsukae isolate CNM-CM-3740 obtained from oropharyngeal exudate of patient after 48 hrs by broth microdilution method; assay type: functional; conditions: Aspergillus hiratsukae, isolate CNM-CM-3740, 48 h; outline: as §1
Neosartorya hiratsukae [4] = assay: Antimicrobial activity against Neosartorya hiratsukae isolate CNM-CM-3303 obtained from skin of patient after 48 hrs by broth microdilution method; assay type: functional; conditions: Aspergillus hiratsukae, isolate CNM-CM-3303, 48 h; outline: as §1
Aspergillus viridinutans [5] = assay: Antimicrobial activity against Aspergillus viridinutans isolate CNM-CM-3147 obtained from oropharyngeal exudate of patient after 48 hrs by broth microdilution method; assay type: functional; conditions: isolate CNM-CM-3147, 48 h; outline: as §1
[6] = system: Aspergillus fumigatiaffinis; assay: Antimicrobial activity against Aspergillus fumigatiaffinis isolate CNM-CM-3227 obtained from bronchoalveolar lavage fluid of patient after 48 hrs by broth microdilution method; conditions: isolate CNM-CM-3227, Lung
[7] = system: Aspergillus fumigatiaffinis; assay: Antimicrobial activity against Aspergillus fumigatiaffinis isolate CNM-CM-2280 obtained from sputum of patient after 48 hrs by broth microdilution method; conditions: isolate CNM-CM-2280, 48 h
Aspergillus lentulus [8] = assay: Antimicrobial activity against Aspergillus lentulus isolate CNM-CM-3134 obtained from sputum of patient after 48 hrs by broth microdilution method; assay type: functional; conditions: isolate CNM-CM-3134, 48 h; outline: as §1
Aspergillus viridinutans [9] = assay: Antimicrobial activity against Aspergillus viridinutans isolate CNM-CM-4518 obtained from nail of patient after 48 hrs by broth microdilution method; assay type: functional; conditions: isolate CNM-CM-4518, 48 h; outline: as §1
Aspergillus lentulus [10] = assay: Antimicrobial activity against Aspergillus lentulus isolate CNM-CM-4330 obtained from sputum of patient after 48 hrs by broth microdilution method; assay type: functional; conditions: isolate CNM-CM-4330, 48 h; outline: as §1
Aspergillus lentulus [11] = assay: Antimicrobial activity against Aspergillus lentulus isolate CNM-CM-3537 obtained from sputum of patient after 48 hrs by broth microdilution method; assay type: functional; conditions: isolate CNM-CM-3537, 48 h; outline: as §1
Aspergillus lentulus [12] = assay: Antimicrobial activity against Aspergillus lentulus isolate CNM-CM-4428 obtained from skin of patient after 48 hrs by broth microdilution method; assay type: functional; conditions: isolate CNM-CM-4428, 48 h; outline: as §1
[13] = system: Neosartorya pseudofischeri; assay: Antimicrobial activity against Neosartorya pseudofischeri isolate CNM-CM-3769 obtained from sputum of patient after 48 hrs by broth microdilution method; assay type: functional; conditions: Aspergillus thermomutatus; outline: as §2
[14] = system: Neosartorya pseudofischeri; assay: Antimicrobial activity against Neosartorya pseudofischeri isolate CNM-CM-3914 obtained from nail of patient after 48 hrs by broth microdilution method; assay type: functional; conditions: Aspergillus thermomutatus, isolate CNM-CM-3914, 48 h; outline: as §2
Aspergillus lentulus [15] = assay: Antimicrobial activity against Aspergillus lentulus isolate CNM-CM-3538 obtained from sputum of patient after 48 hrs by broth microdilution method; assay type: functional; conditions: isolate CNM-CM-3538, 48 h; outline: as §1
Neosartorya hiratsukae [16] = assay: Antimicrobial activity against Neosartorya hiratsukae isolate CNM-CM-4328 obtained from cornea of patient after 48 hrs by broth microdilution method; assay type: functional; conditions: Aspergillus hiratsukae, isolate CNM-CM-4328, Cornea; outline: as §1
Aspergillus lentulus [17] = assay: Antimicrobial activity against Aspergillus lentulus isolate CNM-CM-4370 obtained from sputum of patient after 48 hrs by broth microdilution method; assay type: functional; conditions: isolate CNM-CM-4370, 48 h; outline: as §1
Aspergillus lentulus [18] = assay: Antimicrobial activity against Aspergillus lentulus isolate CNM-CM-4387 obtained from sputum of patient after 48 hrs by broth microdilution method; assay type: functional; conditions: isolate CNM-CM-4387, 48 h; outline: as §1
Neosartorya hiratsukae [19] = assay: Antimicrobial activity against Neosartorya hiratsukae isolate CNM-CM-3764 obtained from oropharyngeal exudate of patient after 48 hrs by broth microdilution method; assay type: functional; conditions: Aspergillus hiratsukae, isolate CNM-CM-3764, 48 h; outline: as §1
[20] = system: Aspergillus fumisynnematus; assay: Antimicrobial activity against Aspergillus fumisynnematus isolate CNM-CM-4063 obtained from bronchoalveolar aspirate of patient after 48 hrs by broth microdilution method; assay type: functional; conditions: isolate CNM-CM-4063, Lung; outline: as §1
Aspergillus lentulus [21] = assay: Antimicrobial activity against Aspergillus lentulus isolate CNM-CM-4420 obtained from nail of patient after 48 hrs by broth microdilution method; assay type: functional; conditions: isolate CNM-CM-4420, 48 h; outline: as §1
Aspergillus lentulus [22] = assay: Antimicrobial activity against Aspergillus lentulus isolate CNM-CM-1290 obtained from sputum of patient after 48 hrs by broth microdilution method; assay type: functional; conditions: isolate CNM-CM-1290, 48 h; outline: as §1
Aspergillus fumigatus = assay: Antimicrobial activity against Aspergillus fumigatus ATCC 2004305 after 48 hrs by broth microdilution method; assay type: functional; conditions: ATCC 2004305, 48 h
Aspergillus lentulus [23] = assay: Antimicrobial activity against Aspergillus lentulus isolate CNM-CM-3583 obtained from sputum of patient after 48 hrs by broth microdilution method; assay type: functional; conditions: isolate CNM-CM-3583, 48 h; outline: as §1
Aspergillus lentulus [24] = assay: Antimicrobial activity against Aspergillus lentulus isolate CNM-CM-4426 obtained from sputum of patient after 48 hrs by broth microdilution method; assay type: functional; conditions: isolate CNM-CM-4426, 48 h; outline: as §1
[25] = system: Neosartorya pseudofischeri; assay: Antimicrobial activity against Neosartorya pseudofischeri isolate CNM-CM-4060 obtained from sputum of patient after 48 hrs by broth microdilution method; assay type: functional; conditions: Aspergillus thermomutatus; outline: as §2
Neosartorya hiratsukae [26] = assay: Antimicrobial activity against Neosartorya hiratsukae isolate CNM-CM-3305 obtained from skin of patient after 48 hrs by broth microdilution method; assay type: functional; conditions: Aspergillus hiratsukae, isolate CNM-CM-3305, 48 h; outline: as §1
Aspergillus lentulus [27] = assay: Antimicrobial activity against Aspergillus lentulus isolate CNM-CM-3599 obtained from sputum of patient after 48 hrs by broth microdilution method; assay type: functional; conditions: isolate CNM-CM-3599, 48 h; outline: as §1
Aspergillus lentulus [28] = assay: Antimicrobial activity against Aspergillus lentulus isolate CNM-CM-4415 obtained from sputum of patient after 48 hrs by broth microdilution method; assay type: functional; conditions: isolate CNM-CM-4415, 48 h; outline: as §1

## C[C@@H]1[C@H](O)[C@@H](C)/C=C/C=C/C=C/C=C/C=C/C=C/C=C/[C@H](O[C@@H]2O[C@H](C)[C@@H](O)[C@H](N)[C@@H]2O)C[C@@H]2O[C@](O)(C[C@@H](O)C[C@@H](O)[C@H](O)CC[C@@H](O)C[C@@H](O)CC(=O)O[C@H]1C)C[C@H](O)[C@H]2C(=O)O [AMPHOTERICIN B]
Aspergillus lentulus [1]
  MIC: 8.4 µg/mL (≈ 9.09 µM)
[2]
  MIC: 0.17 µg/mL (≈ 0.184 µM)
Neosartorya hiratsukae [3]
  MIC: 0.66 µg/mL (≈ 0.714 µM)
Neosartorya hiratsukae [4]
  MIC: 0.5 µg/mL (≈ 0.541 µM)
Aspergillus viridinutans [5]
  MIC: 0.58 µg/mL (≈ 0.628 µM)
[6]
  MIC: 8 µg/mL (≈ 8.66 µM)
[7]
  MIC: 16 µg/mL (≈ 17.3 µM)
Aspergillus lentulus [8]
  MIC: 10 µg/mL (≈ 10.8 µM)
Aspergillus viridinutans [9]
  MIC: 0.37 µg/mL (≈ 0.4 µM)
Aspergillus lentulus [10]
  MIC: 8 µg/mL (≈ 8.66 µM)
Aspergillus lentulus [11]
  MIC: 7 µg/mL (≈ 7.58 µM)
Aspergillus lentulus [12]
  MIC: 12 µg/mL (≈ 13 µM)
[13]
  MIC: 1 µg/mL (≈ 1.08 µM)
[14]
  MIC: 0.25 µg/mL (≈ 0.271 µM)
Aspergillus lentulus [15]
  MIC: 7.25 µg/mL (≈ 7.85 µM)
Neosartorya hiratsukae [16]
  MIC: 0.75 µg/mL (≈ 0.812 µM)
Aspergillus lentulus [17]
  MIC: 7.33 µg/mL (≈ 7.93 µM)
Aspergillus lentulus [18]
  MIC: 6 µg/mL (≈ 6.49 µM)
Neosartorya hiratsukae [19]
  MIC: 1 µg/mL (≈ 1.08 µM)
[20]
  MIC: 1 µg/mL (≈ 1.08 µM)
Aspergillus lentulus [21]
  MIC: 10.7 µg/mL (≈ 11.5 µM)
Aspergillus lentulus [22]
  MIC: 4.5 µg/mL (≈ 4.87 µM)
Aspergillus fumigatus
  MIC: 0.25 µg/mL (≈ 0.271 µM)
Aspergillus lentulus [23]
  MIC: 8 µg/mL (≈ 8.66 µM)
Aspergillus lentulus [24]
  MIC: 12 µg/mL (≈ 13 µM)
[25]
  MIC: 0.25 µg/mL (≈ 0.271 µM)
Neosartorya hiratsukae [26]
  MIC: 0.31 µg/mL (≈ 0.335 µM)
Aspergillus lentulus [27]
  MIC: 2.66 µg/mL (≈ 2.88 µM)
Aspergillus lentulus [28]
  MIC: 6 µg/mL (≈ 6.49 µM)

## CC[C@H](C)C[C@H](C)CCCCCCCCC(=O)N[C@H]1C[C@@H](O)[C@@H](NCCN)NC(=O)[C@@H]2[C@@H](O)CCN2C(=O)[C@H]([C@H](O)CCN)NC(=O)[C@H]([C@H](O)[C@@H](O)c2ccc(O)cc2)NC(=O)[C@@H]2C[C@@H](O)CN2C(=O)[C@H]([C@@H](C)O)NC1=O [CASPOFUNGIN]
Aspergillus lentulus [1]; read-out: MEC
  minimal effective concentration: 0.18 µg/mL
[2]; read-out: MEC
  minimal effective concentration: 0.51 µg/mL
Neosartorya hiratsukae [3]; read-out: MEC
  minimal effective concentration: 0.66 µg/mL
Neosartorya hiratsukae [4]; read-out: MEC
  minimal effective concentration: 0.34 µg/mL
Aspergillus viridinutans [5]; read-out: MEC
  minimal effective concentration: 0.67 µg/mL
[6]; read-out: MEC
  minimal effective concentration: 0.16 µg/mL
[7]; read-out: MEC
  minimal effective concentration: 1.3 µg/mL
Aspergillus lentulus [8]; read-out: MEC
  minimal effective concentration: 0.38 µg/mL
Aspergillus viridinutans [9]; read-out: MEC
  minimal effective concentration: 1 µg/mL
Aspergillus lentulus [10]; read-out: MEC
  minimal effective concentration: 1.2 µg/mL
Aspergillus lentulus [11]; read-out: MEC
  minimal effective concentration: 0.42 µg/mL
Aspergillus lentulus [12]; read-out: MEC
  minimal effective concentration: 0.29 µg/mL
[13]; read-out: MEC
  minimal effective concentration: 0.12 µg/mL
[14]; read-out: MEC
  minimal effective concentration: 1 µg/mL
Aspergillus lentulus [15]; read-out: MEC
  minimal effective concentration: 0.11 µg/mL
Neosartorya hiratsukae [16]; read-out: MEC
  minimal effective concentration: 0.03 µg/mL
Aspergillus lentulus [17]; read-out: MEC
  minimal effective concentration: 0.91 µg/mL
Aspergillus lentulus [18]; read-out: MEC
  minimal effective concentration: 0.25 µg/mL
Neosartorya hiratsukae [19]; read-out: MEC
  minimal effective concentration: 0.26 µg/mL
[20]; read-out: MEC
  minimal effective concentration: 0.5 µg/mL
Aspergillus lentulus [21]; read-out: MEC
  minimal effective concentration: 0.33 µg/mL
Aspergillus lentulus [22]; read-out: MEC
  minimal effective concentration: 0.28 µg/mL
Aspergillus fumigatus; read-out: MEC
  minimal effective concentration: 0.12 µg/mL
Aspergillus lentulus [23]; read-out: MEC
  minimal effective concentration: 1 µg/mL
Aspergillus lentulus [24]; read-out: MEC
  minimal effective concentration: 0.22 µg/mL
[25]; read-out: MEC
  minimal effective concentration: 0.62 µg/mL
Neosartorya hiratsukae [26]; read-out: MEC
  minimal effective concentration: 0.03 µg/mL
Aspergillus lentulus [27]; read-out: MEC
  minimal effective concentration: 0.26 µg/mL
Aspergillus lentulus [28]; read-out: MEC
  minimal effective concentration: 0.25 µg/mL
